Source: ChEMBL document CHEMBL4402514, “Norepinephrine-Transporter-Targeted and DNA-Co-Targeted Theranostic Guanidines” (J Med Chem, 2020)

Assays:
[1] = Stability in human serum assessed as intact compound level after 60 mins by HPLC analysis; format: ADME, cell-free; conditions: read-out: Stability
In short: (§1)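 Radioiodinated guanidines were incubated in mouse, human or pig serum and analyzed by radio-HPLC on a C18 column at 0.8 mL/min. The gradient was 0–95% CH3CN over 50 min, then 95% for 20 min. Intact compound was fitted to monoexponential degradation to give half-life. Values are average ± std err.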

[2] = Drug uptake in human BE(2)-C cells assessed as level of 125I-incorporation into DNA after 1 hr and followed by compound washout with non-radioactive medium/PBS and measured immediately by gamma counting method relative to control; format: ADME, cell-based
In short: (§2)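 BE(2)-C cells were treated with radioiodinated guanidine for 1 h, washed with nonradioactive medium and PBS. They were processed immediately or returned to the incubator for a further 23 h. 125I in the DNA fraction was gamma-counted. Values are average (n ≥ 3) ± SD.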

[3] = Drug level in tumor of NCR nu/nu mouse xenografted with human BE(2)-C cells at 0.83 +/- 0.09 MBq administered intratumorally pretreated with 18 umol of BNPP after 24 hrs by gamma counting analysis; format: ADME, tissue-based, Neoplasm; conditions: in vivo, other
In short: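 BE(2)-C xenograft-bearing nude mice were pre-injected with the carboxylesterase inhibitor bis-para-nitrophenylphosphate (9 or 18 μmol). They then received intratumor IDG. Tumor %ID/g was determined at 24 h.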

[4] = biological target: T1, Sodium-dependent noradrenaline transporter (Homo sapiens, UniProt P23975); assay: Substrate activity at NET in human BE(2)-C cells assessed as inhibition of drug uptake by measuring MIBG IC50 incubated for 1 hr in presence of nonradioactive MIBG at 37 degC by filtration based gamma counting method; format: cell-based
[5] = Drug level in human SK-N-SH cells DNA at 40 +/- 0.5 kBq/mL after 1 hr and followed by compound washout with non-radioactive medium/PBS and measured immediately by gamma counting method relative to control; format: ADME, cell-based
In short: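 SK-N-SH cells were exposed 1 h to 125I compound (≈39–40 kBq/mL), then washed with nonradioactive medium and PBS. Cells were processed immediately (1 h) or re-incubated in fresh medium for 23 h (24 h). Cytoplasmic, nuclear and DNA fractions were gamma-counted.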

[6] = Stability in human serum assessed as intact compound level after 5 mins by HPLC analysis; format: ADME, cell-free; conditions: read-out: Stability; in short: as §1
[7] = Drug uptake in human BE(2)-C cells assessed as level of 125I-incorporation into DNA incubated 1 hr followed by compound washout with non-radioactive medium/PBS and measured after 23 hrs by gamma counting method relative to control; format: ADME, cell-based; in short: as §2
[8] = Half life in mouse serum by HPLC analysis; format: ADME, cell-free; in short: as §1
[9] = Stability in EMEM medium assessed as intact compound level incubated for 24 hrs by HPLC analysis; format: physicochemical; conditions: read-out: Stability
In short: (§3)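 The compound was incubated 24 h in cell culture medium without cells or with SK-N-SH cells. Intact compound and 125IUdR catabolite were quantified by radio-HPLC on a C18 column at 0.8 mL/min, with a 0–95% CH3CN gradient over 50 min and 95% for 20 min.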

SK-N-SH [10] = assay: Antiproliferative activity against human SK-N-SH cells assessed as intracellular concentration of 125I required to show 63% inhibition after 24 hrs; format: cell-based
In short: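 D37 (63% kill) was estimated for SK-N-SH cells treated 24 h with IDG. It is expressed as extracellular (kBq/mL) or intracellular (mBq/cell) 125I. Survival was assessed by trypan blue and clonogenic assays. Values are average (std error).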

SK-N-SH [11] = assay: Anticlonogenic activity against human SK-N-SH cells assessed as inhibition of reproductive integrity at 35 kBq/mL after 14 days by crystal violet staining based assay relative to control; format: functional; set-up: scale not given: the % may be the effect or the level left
In short: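 SK-N-SH cells exposed to 125I guanidine for 24 h, then harvested, replated at 500 live cells/flask and grown in nonradioactive medium for 14 days (up to 21 days at the highest levels). Colonies were stained with crystal violet and counted. Values are average (n ≥ 3) ± SD.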

[12] = Partition coefficient, logP of compound; format: physicochemical; conditions: octanol/water
[13] = Stability in human SK-N-SH cells assessed as parent compound level after 24 hrs by HPLC analysis; format: ADME, cell-based; conditions: read-out: Stability; in short: as §3
[14] = biological target: T1, Sodium-dependent noradrenaline transporter; assay: Substrate activity at NET in human BE(2)-C cells assessed as inhibition of drug uptake by measuring MIBG IC50 incubated for 1 hr in presence of nonradioactive MIBG by gamma counting method; format: cell-based
[15] = biological target: T1, Sodium-dependent noradrenaline transporter; assay: Substrate activity at NET in human SK-N-SH cells assessed as inhibition of drug uptake by measuring MIBG IC50 incubated for 1 hr in presence of nonradioactive MIBG by gamma counting method; format: cell-based
In short: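 Exponentially growing SK-N-SH monolayers (endogenous NET) were exposed for 1 h to 125I-labelled guanidine plus nonradioactive MIBG over a range of concentrations. Cell-associated 125I was counted in a γ-counter, and the MIBG IC50 was estimated.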

[16] = biological target: T1, Sodium-dependent noradrenaline transporter; assay: Substrate activity at NET in human SK-N-SH cells assessed as inhibition of drug uptake by measuring MIBG IC50 incubated for 1 hr in presence of nonradioactive MIBG at 4 degC by filtration based gamma counting method; format: cell-based
In short: (§4)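 This was a cell-suspension competition assay. SK-N-SH cells in suspension were incubated with 125I-guanidine and graded nonradioactive MIBG, and uptake was read by filtration and γ-counting. Runs were done at 37 °C, or at 4 °C after cooling the cells on ice. The MIBG IC50 was estimated from the inhibition curves.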

[17] = biological target: T1, Sodium-dependent noradrenaline transporter; assay: Substrate activity at NET in human BE(2)-C cells assessed as inhibition of drug uptake by measuring MIBG IC50 incubated for 1 hr in presence of nonradioactive MIBG at 4 degC by filtration based gamma counting method; format: cell-based
BE(2)-C [18] = assay: Antiproliferative activity against human BE(2)-C cells assessed as intracellular concentration of 125I required to show 63% inhibition after 1 hr; format: cell-based
In short: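 BE(2)-C cells were treated for 1 h with several IDG concentrations, washed extensively, harvested with trypsin and replated for clonogenic assay. Cellular 125I uptake was measured per cell. D37 (63% kill) was estimated from survival versus extracellular concentration or intracellular content (mBq/cell). Values are average (std error).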

[19] = biological target: T1, Sodium-dependent noradrenaline transporter; assay: Substrate activity at NET in human SK-N-SH cells assessed as inhibition of drug uptake by measuring MIBG IC50 incubated for 1 hr in presence of nonradioactive MIBG at 37 degC by filtration based gamma counting method; format: cell-based; in short: as §4
BE(2)-C [20] = assay: Antitumor activity against human BE(2)-C cells xenografted with NCR nu/nu mouse assessed as tumor volume at 8.4 +/- 0.3 mBq administered intratumorally after 1 day (reference value: 0.39 +/- 0.15 cm3); format: functional
In short: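 Athymic Ncr nu/nu female and male mice bearing subcutaneous BE(2)-C xenografts were randomized by lottery into untreated control and treatment groups. Treatment was a single intratumor injection of 8.4 ± 0.3 MBq/mouse. Tumor volumes were followed to day 7 (controls) or day 14. Doubling times were calculated from day 0 to 7 and day 0 to 14. Values are average ± std err.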

T1 sequence (P23975 whole entry): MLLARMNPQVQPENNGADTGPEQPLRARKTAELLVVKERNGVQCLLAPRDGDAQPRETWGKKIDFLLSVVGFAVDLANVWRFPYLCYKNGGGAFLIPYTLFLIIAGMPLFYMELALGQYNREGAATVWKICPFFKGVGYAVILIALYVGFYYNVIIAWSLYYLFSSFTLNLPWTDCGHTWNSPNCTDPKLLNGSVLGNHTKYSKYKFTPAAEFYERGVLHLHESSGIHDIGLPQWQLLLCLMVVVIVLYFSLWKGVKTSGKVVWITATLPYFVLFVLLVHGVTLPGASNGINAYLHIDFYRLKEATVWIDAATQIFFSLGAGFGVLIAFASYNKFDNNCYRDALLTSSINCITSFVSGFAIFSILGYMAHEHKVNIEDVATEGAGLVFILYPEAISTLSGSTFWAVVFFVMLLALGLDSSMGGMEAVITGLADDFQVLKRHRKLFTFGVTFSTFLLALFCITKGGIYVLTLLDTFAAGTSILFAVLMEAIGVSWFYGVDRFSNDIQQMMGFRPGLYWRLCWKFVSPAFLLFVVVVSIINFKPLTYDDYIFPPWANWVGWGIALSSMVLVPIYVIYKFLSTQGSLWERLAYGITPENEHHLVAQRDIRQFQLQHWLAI

remaining at 1 h [1]: 62.4%
Drug uptake [2]: 93%
Drug uptake [3]: 1.66 % ID/g
IC50 [4]: 28.7 µM
Drug uptake [5]: 70 to 80%
remaining at 5 min [6]: 93%
Drug uptake [7]: 99%
half-life [8]: 3.54 min
remaining at 24 h [9]: 86%
logP [12]: -0.2
remaining at 24 h [13]: 33%
IC50 [14]: 8.2 µM
IC50 [15]: 76.2 µM
IC50 [16]: 22 µM
IC50 [17]: 23.9 µM
IC50 [19]: 35.2 µM
Structure (SMILES): N=C(N)NCCCCCC(=O)O[C@H]1C[C@H](n2cc([125I])c(=O)[nH]c2=O)O[C@@H]1CO
Activity (SK-N-SH [10]): 1.2 mBq
Activity (SK-N-SH [11]): >90%
Activity (BE(2)-C [18]): 0.91 mBq
Activity (BE(2)-C [20]): 0.42 cm3
